Columns and labels:
MS2 coat protein [1] = assay: apparent Kd, MS2 coat protein; higher = weaker binding; RNA-MaP array; tryptophan 2.4 mM where present
Summary of the method: (§1)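 Stalled E. coli RNA polymerase transcribed the designs on Illumina sequencing-chip clusters. SNAP-549-labelled MS2 coat protein was titrated from 0.7 or 1.5 nM, doubling to 3 µM, without and then with constant ligand, in 100 mM Tris-HCl pH 7.5, 80 mM KCl, 4 mM MgCl2, BSA, DTT, yeast tRNA and Tween-20. Per-cluster binding curves were fitted to green signal normalised to red-channel RNA signal and control-cluster median Fmax. The apparent Kd is the median of the filtered fits.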

MS2 coat protein [2] = assay: apparent Kd, MS2 coat protein; higher = weaker binding; RNA-MaP array; theophylline 2 mM where present
Summary of the method: as §1

[3] = designed as: ON switch for tryptophan, no ligand
[4] = ligand present: tryptophan, designed as: ON switch for tryptophan
[5] = designed as: OFF switch for tryptophan, no ligand
[6] = ligand present: tryptophan, designed as: OFF switch for tryptophan
[7] = designed as: OFF switch for theophylline, no ligand
[8] = ligand present: theophylline, designed as: OFF switch for theophylline
[9] = designed as: ON switch for theophylline, no ligand
[10] = ligand present: theophylline, designed as: ON switch for theophylline

CUACAUUUGUAGAAACCGGUCAACAAUAAUCGAGGACCGGUACGGCCGCCACUCGAUGUGUUAUACACAUGAGGAUCACCCAUGU
apparent Kd (MS2 coat protein [1]; [3]): 21.1 nM
apparent Kd (MS2 coat protein [1]; [4]): 17.4 nM

GGAAACCCGACGGCCGCCACUAACGGUCUCAAAAGAGGUUGAACACAUGAGGAUCACCCAUGUAAUAGGACCGGGUCGUGUGAAA
apparent Kd (MS2 coat protein [1]; [3]): 20.3 nM
apparent Kd (MS2 coat protein [1]; [4]): 18.5 nM

AAACAUGAGGCGGCCGCCACUGUAUGAACAUGAGGAUCACCCAUGUAUGUACCCAUGUGUGUACACAGGACCGGGCCAUGUGGAU
apparent Kd (MS2 coat protein [1]; [5]): 28.1 nM
apparent Kd (MS2 coat protein [1]; [6]): 19.9 nM

ACGACGGCUGCGGCCGCCACUGUACAUGAGGAUCACCCAUGUGUAGUAAUUGGGACCCUGUGUUACAGGACCGGGUAGUUGAUUA
apparent Kd (MS2 coat protein [1]; [5]): 34.6 nM
apparent Kd (MS2 coat protein [1]; [6]): 69.9 nM

UCGGAUGCGGCGGCCGCCACUCGCGGAUAACGAUAGCUUAACAUGAGGAUCACCCAUGUGUCAUGGAGGACCGGGCCCAUACCGU
apparent Kd (MS2 coat protein [1]; [3]): 23.4 nM
apparent Kd (MS2 coat protein [1]; [4]): 20.7 nM

AAUAAUAUCCUCAUGUGAGUCGUACCGUAACGAGGACCGGUACGGCCGCCACUCGAACAUGAGGAUCACCCAUGUAGGUACGACA
apparent Kd (MS2 coat protein [1]; [3]): 207 nM
apparent Kd (MS2 coat protein [1]; [4]): 99.7 nM

CGAGUAAGAACAAUCGAAUAACGGUUUUCGCGAGGACCGGUACGGCCGCCACUCGUGUGAUAUCACACAUGAGGAUCACCCAUGU
apparent Kd (MS2 coat protein [1]; [3]): 80.2 nM
apparent Kd (MS2 coat protein [1]; [4]): 41.2 nM

ACAUGAGGAUCACCCAUGUGAAGCAGGGUACGAGGACCGGUACGGCCGCCACUCGAACAUUAUAACGAGUGAAUGGCAACGAUGU
apparent Kd (MS2 coat protein [1]; [5]): 11.9 nM
apparent Kd (MS2 coat protein [1]; [6]): 14.2 nM

GCUGGACUUUCGGCCGCCACUGAGAGAGUCGUGUGAACAUGAGGAUCACCCAUGUAAUAUAUAUACAGGACCGGGAGGGUUGUGC
apparent Kd (MS2 coat protein [1]; [5]): 11.8 nM
apparent Kd (MS2 coat protein [1]; [6]): 11.9 nM

UUAGUAACGACGGCCGCCACUGAAUUUGAACAUGAGGAUCACCCAUGUAGAGAUCCUAGAAUAAACAGGACCGGGUCUGAUAAUG
apparent Kd (MS2 coat protein [1]; [5]): 95.7 nM
apparent Kd (MS2 coat protein [1]; [6]): 118 nM

GAGGAAACUCACAUGAGGAUCACCCAUGUACGAGGACCGGUACGGCCGCCACUCGAAACCAUGGGCGGUAGUACAUGGAAACAUG
apparent Kd (MS2 coat protein [1]; [5]): 72.3 nM
apparent Kd (MS2 coat protein [1]; [6]): 263 nM

AACAUGAGGAUCACCCAUGUACAUUUCGAUCGAGGACCGGUACGGCCGCCACUCGAAAACAUGAGGAUCACCCAUGUUCAACAGG
apparent Kd (MS2 coat protein [1]; [3]): 296 nM
apparent Kd (MS2 coat protein [1]; [4]): 184 nM

AACAUACAAUAUUAGGUGGAUAUAAGGCGGCGAGGACCGGUACGGCCGCCACUCGCGUACAUGAGGAUCACCCAUGUCUGAAACU
apparent Kd (MS2 coat protein [1]; [3]): 20.4 nM
apparent Kd (MS2 coat protein [1]; [4]): 23.5 nM

AUACAUGAGGAUCACCCAUGUGAUGGCCGGCGAGGACCGGUACGGCCGCCACUCGUGAUCCGUCCUGAAAGCAAAGCUCUCAACA
apparent Kd (MS2 coat protein [1]; [3]): 47.2 nM
apparent Kd (MS2 coat protein [1]; [4]): 91.2 nM

GGUUACUCUACGGCCGCCACUGUCAUGUAAAGAUACCUGUACAUGACAUGAGGAUCACCCAUGUGCAGGACCGGGUAGUGUAACC
apparent Kd (MS2 coat protein [1]; [3]): 152 nM
apparent Kd (MS2 coat protein [1]; [4]): 130 nM

AAUAUAAUAGACUCGUUUUAGUAUUUGGAACGAGGACCGGUACGGCCGCCACUCGUGAUUUACAUGAGGAUCACCCAUGUUAGCA
apparent Kd (MS2 coat protein [1]; [3]): 14.7 nM
apparent Kd (MS2 coat protein [1]; [4]): 13.1 nM

UGACAUUGCUCAGAUACCAGACAUGAGGAUCACCCAUGUACCGAGGUACCCGAAAGGAAUGUCCCUUGGCAGCUGAGCAAUGUCU
apparent Kd (MS2 coat protein [2]; [7]): 10.9 nM
apparent Kd (MS2 coat protein [2]; [8]): 152 nM

ACUCGGUAUGUCUAAUACCGAGAGUAUGAUACCAGUAUGGUGACAUACCCUUGGCAGCAUGGGACAUGAGGAUCACCCAUGUGUU
apparent Kd (MS2 coat protein [2]; [9]): 538 nM
apparent Kd (MS2 coat protein [2]; [10]): 505 nM

GCACGACAUGAGGAUCACCCAUGUGCAGAUACCAGUAAUGUAUAUUACCCUUGGCAGCUGAGUAGAUCUGGAGGGCUAUAGGUAA
apparent Kd (MS2 coat protein [2]; [9]): 13.8 nM
apparent Kd (MS2 coat protein [2]; [10]): 20.8 nM

UUAUUUAUAAUGGAUACCAGUCGUAUGGCCCGGAAUCCUGACAUGAGGAUCACCCAUGUCGACCCUUGGCAGCUGUUAUGGGUUU
apparent Kd (MS2 coat protein [2]; [7]): 14.5 nM
apparent Kd (MS2 coat protein [2]; [8]): 24.6 nM

UGUAUGUGAUUUGAUACCAGACCAGCUGGUGGUACAUGAGGAUCACCCAUGUAGGUUUGGGUCCCUUGGCAGCAAAUCGCAUACU
apparent Kd (MS2 coat protein [2]; [9]): 47.9 nM
apparent Kd (MS2 coat protein [2]; [10]): 30 nM

CCAUAAGUAACUGAUACCAGUGUACUGACAUGAGGAUCACCCAUGUUGGGUUUUGUUGUACACCCUUGGCAGCAGAAUCUUGUGG
apparent Kd (MS2 coat protein [2]; [7]): 63 nM
apparent Kd (MS2 coat protein [2]; [8]): 90.3 nM

CUCGAGGCCGGUGAUACCAGACACGAAACUAUACAUGAGGAUCACCCAUGUCAAACAACGGUCCCUUGGCAGCAUGGGUGUAUCC
apparent Kd (MS2 coat protein [2]; [9]): 68.9 nM
apparent Kd (MS2 coat protein [2]; [10]): 64.5 nM

UGGUUUGUGAUGGAUACCAGCAGAGAAAACGUUUAUCCUAACAUGAGGAUCACCCAUGUAUGCCCUUGGCAGCUGUUGUGGGCUA
apparent Kd (MS2 coat protein [2]; [7]): 32 nM
apparent Kd (MS2 coat protein [2]; [8]): 34.9 nM

AUAAGUAAUGUUUCGUGUUUUAUUACAGAUACCAGACUAUACGUUGUCCCUUGGCAGCUGGAUUACAUGAGGAUCACCCAUGUUG
apparent Kd (MS2 coat protein [2]; [7]): 19.5 nM
apparent Kd (MS2 coat protein [2]; [8]): 35.1 nM

AGGAAACAACAUGAGGAUCACCCAUGUGAUACCAGUAUCAAAAGAUACCCUUGGCAGCACACAUGACAUGAGGAUCACCCAUGUA
apparent Kd (MS2 coat protein [2]; [9]): 41.4 nM
apparent Kd (MS2 coat protein [2]; [10]): 84.4 nM

GAUGAACUAUUUGAUACCAGACUACAUGAGGAUCACCCAUGUGAGUUUCGUCCUCUGCCAGUCCCUUGGCAGCAAAUAGUUUAUC
apparent Kd (MS2 coat protein [2]; [7]): 18.9 nM
apparent Kd (MS2 coat protein [2]; [8]): 194 nM

AUUAUCAUGGUCAUAUAUAUUUCGUCAGAUACCAGACUAGAUAUAGUCCCUUGGCAGCUGUUACAUGAGGAUCACCCAUGUUAUU
apparent Kd (MS2 coat protein [2]; [7]): 121 nM
apparent Kd (MS2 coat protein [2]; [8]): 44.5 nM

UCUUACUAUAGUGAUACCAGACGUACAUGAGGAUCACCCAUGUUACAUUCUUGGUUAAAAGUCCCUUGGCAGCACGAUUUGUUCG
apparent Kd (MS2 coat protein [2]; [7]): 9.28 nM
apparent Kd (MS2 coat protein [2]; [8]): 9.5 nM

AUGUAAGUGGUGUCACUGUGGUCUAGUGAUACCAGUAUCGAAAGAUACCCUUGGCAGCGCUAGAACAUGAGGAUCACCCAUGUUU
apparent Kd (MS2 coat protein [2]; [7]): 68.8 nM
apparent Kd (MS2 coat protein [2]; [8]): 34.3 nM

GCUUGGGUGGCACAGCCCUGGCAGUGCGAUACCAGCACGGUAACGUGCCCUUGGCAGCGCACAUGAGGAUCACCCAUGUGGUGCG
apparent Kd (MS2 coat protein [2]; [7]): 69.5 nM
apparent Kd (MS2 coat protein [2]; [8]): 345 nM

AGACAUGAGGAUCACCCAUGUAGUAUGGAUACCAGAUCCAGAUUUAUCCCUUGGCAGCUGUGGUACAGCGUUGCAUCGCUCCUAG
apparent Kd (MS2 coat protein [2]; [7]): 32.3 nM
apparent Kd (MS2 coat protein [2]; [8]): 34.5 nM

UGACAUUGCUCAGAUACCAGACAUGAGGAUCACCCAUGUACCAAGGUAACCGAAAGGCAUGUCCCUUGGCAGCUGAGCAAUGUCU
apparent Kd (MS2 coat protein [2]; [7]): 11.1 nM
apparent Kd (MS2 coat protein [2]; [8]): 225 nM

UAUAUAUAUAUUGAUACCAGCAGAGAAAACGUUUAUCCUAACAUGAGGAUCACCCAUGUAUGCCCUUGGCAGCGGUAUAUAUAUA
apparent Kd (MS2 coat protein [2]; [7]): 25.7 nM
apparent Kd (MS2 coat protein [2]; [8]): 38 nM

AGACAUGAGGAUCACCCAUGUAGCAUGGAUACCAGAUCCAGAUUUAUCCCUUGGCAGCUGUGGUAAAGUGAUGGAUUGCUCCUAG
apparent Kd (MS2 coat protein [2]; [7]): 44.3 nM
apparent Kd (MS2 coat protein [2]; [8]): 55.5 nM

AGCUCAGAGAGUGAUACCAGACUACAUGAGGAUCACCCAUGUUACUUUUAAAUAUCAUGAGUCCCUUGGCAGCACAAGAAGAGCA
apparent Kd (MS2 coat protein [2]; [7]): 81 nM
apparent Kd (MS2 coat protein [2]; [8]): 168 nM

UUCUGGACCCGUGAUACCAGAGACAUGAGGAUCACCCAUGUACAUGAGGAUCACCCAUGUCUCCCUUGGCAGCACUGCAGGGAGC
apparent Kd (MS2 coat protein [2]; [7]): 115 nM
apparent Kd (MS2 coat protein [2]; [8]): 875 nM

UAAAAUAAAAGGGUGAAGGUAUAAACAGAUACCAGCCAGAUAACUGGCCCUUGGCAGCUGAAUGACAUGAGGAUCACCCAUGUCU
apparent Kd (MS2 coat protein [2]; [9]): 12 nM
apparent Kd (MS2 coat protein [2]; [10]): 33.3 nM

AUAACAUGAGGAUCACCCAUGUAAGGUGAUACCAGACGAAGUAAAGUCCCUUGGCAGCACAAGCAUAGUUGCGAAUAUUGAUAGA
apparent Kd (MS2 coat protein [2]; [9]): 469 nM
apparent Kd (MS2 coat protein [2]; [10]): 63.1 nM

ACCUACACGGAGACGUGUAGGAGUAAUGAUACCAGCAUGGAGACAUGCCCUUGGCAGCGUUACAUGAGGAUCACCCAUGUGGUGC
apparent Kd (MS2 coat protein [2]; [7]): 21.1 nM
apparent Kd (MS2 coat protein [2]; [8]): 483 nM

AAGACAUGAGGAUCACCCAUGUGGAGGGAUACCAGCCUGUGUGUGGGCCCUUGGCAGCUUAAAUUUAAUUUAAUUAAAUAAAUUU
apparent Kd (MS2 coat protein [2]; [9]): 34.7 nM
apparent Kd (MS2 coat protein [2]; [10]): 36.1 nM

UCAUUUGAGUGAGAUGUAAGGUAUCAUGAUACCAGUAGAUAAUUAUACCCUUGGCAGCAUAACAUGAGGAUCACCCAUGUACAUG
apparent Kd (MS2 coat protein [2]; [7]): 22.8 nM
apparent Kd (MS2 coat protein [2]; [8]): 24.2 nM

AUCCUCUAGAAUGAUACCAGACCAAACAUGAGGAUCACCCAUGUAUCAGGCAAUUGUUACGUCCCUUGGCAGCAUGUAUGCCGAC
apparent Kd (MS2 coat protein [2]; [9]): 27.7 nM
apparent Kd (MS2 coat protein [2]; [10]): 28.1 nM

AAACGUUGCUGCGAUACCAGACAUGAGGAUCACCCAUGUACCAAGGUAAGAAAAUAACAUGUCCCUUGGCAGCGCAGCAACGAAA
apparent Kd (MS2 coat protein [2]; [7]): 15.4 nM
apparent Kd (MS2 coat protein [2]; [8]): 412 nM

UGAUCCUACAGAGAUACCAGUGCCACUGAGUGACCAGACACAUGAGGAUCACCCAUGUAACACCCUUGGCAGCUCAACUAGAGGG
apparent Kd (MS2 coat protein [2]; [9]): 20.4 nM
apparent Kd (MS2 coat protein [2]; [10]): 69.7 nM

Source: the EternaBench riboswitch data
